Results taken from ChEMBL document CHEMBL3580551, “Soudanones A-G: Antifungal Isochromanones from the Ascomycetous Fungus Cadophora sp. Isolated from an Iron Mine” (2015).
Activity calls are given as the source filed them. No cut-off for these calls is given here.

Key:
Cryptococcus neoformans = assay: Antimicrobial activity against Cryptococcus neoformans ATCC 66031 assessed as inhibition of microbial growth by microbroth dilution assay; format: functional
Procedure, shortened: (§1)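 Antifungal broth microdilution test against the yeast strain (C. albicans ATCC 10231 or C. neoformans ATCC 66031). Amphotericin B at 2 μg/mL served as the control antifungal. MIC values were taken from the broth panel.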

Candida albicans = assay: Antimicrobial activity against Candida albicans ATCC 10231 assessed as inhibition of microbial growth by microbroth dilution assay; format: functional; procedure, shortened: as §1
Plasmodium falciparum = assay: Antiplasmodial activity against Plasmodium falciparum NF54 assessed as inhibition of microbial growth at 10 ug/ml by [3H]hypoxanthine incorporation assay; format: functional, organism-based
Procedure, shortened: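 In vitro screen against the drug-sensitive P. falciparum NF54 strain using a modified [3H]hypoxanthine incorporation assay. Chloroquine and artesunate were run as positive controls.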

Staphylococcus aureus = assay: Antimicrobial activity against methicillin-resistant Staphylococcus aureus ATCC 43300 assessed as inhibition of microbial growth by microbroth dilution assay; format: functional
Procedure, shortened: (§2)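 Broth microdilution susceptibility test; the read-out is MIC. The reference antibiotic was tetracycline at 10 μg/mL for MRSA ATCC 43300 and penicillin G at 10 μg/mL for E. faecalis ATCC 51299.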

Enterococcus faecalis = assay: Antimicrobial activity against vancomycin-resistant Enterococcus faecalis ATCC 51299 assessed as inhibition of microbial growth by microbroth dilution assay; format: functional; procedure, shortened: as §2
Bacillus subtilis = assay: Antimicrobial activity against Bacillus subtilis ATCC 6633 assessed as inhibition of microbial growth by microbroth dilution assay; format: functional
Procedure, shortened: (§3)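 Broth microdilution susceptibility test against the listed ATCC bacterial strain. Tetracycline at 10 μg/mL served as the positive-control antibiotic. Growth inhibition was read in broth, with MIC values reported.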

Escherichia coli = assay: Antimicrobial activity against Escherichia coli ATCC 25922 assessed as inhibition of microbial growth by microbroth dilution assay; format: functional; procedure, shortened: as §3
Acinetobacter baumannii = assay: Antimicrobial activity against Acinetobacter baumannii ATCC 19606 assessed as inhibition of microbial growth by microbroth dilution assay; format: functional; procedure, shortened: as §3
Pseudomonas aeruginosa = assay: Antimicrobial activity against Pseudomonas aeruginosa ATCC 27853 assessed as inhibition of microbial growth by microbroth dilution assay; format: functional
Procedure, shortened: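 Broth microdilution susceptibility test against P. aeruginosa ATCC 27853. Tetracycline at 50 μg/mL served as the positive-control antibiotic. Growth inhibition was read in broth, with MIC values reported.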

Klebsiella pneumoniae = assay: Antimicrobial activity against Klebsiella pneumoniae ATCC 13883 assessed as inhibition of microbial growth by microbroth dilution assay; format: functional; procedure, shortened: as §3

| Structure (SMILES) | MIC (Cryptococcus neoformans) [µg/mL] | MIC (Candida albicans) [µg/mL] | growth inhibition (GI) (Plasmodium falciparum) | MIC (Staphylococcus aureus) [µg/mL] | MIC (Enterococcus faecalis) [µg/mL] | MIC (Bacillus subtilis) [µg/mL] | MIC (Escherichia coli) [µg/mL] | MIC (Acinetobacter baumannii) [µg/mL] | MIC (Pseudomonas aeruginosa) [µg/mL] | MIC (Klebsiella pneumoniae) [µg/mL] | growth inhibition (GI) (Staphylococcus aureus) | growth inhibition (GI) (Enterococcus faecalis) | growth inhibition (GI) (Bacillus subtilis) | growth inhibition (GI) (Escherichia coli) | growth inhibition (GI) (Acinetobacter baumannii) | growth inhibition (GI) (Pseudomonas aeruginosa) | growth inhibition (GI) (Klebsiella pneumoniae) |
| --- | --- | --- | --- | --- | --- | --- | --- | --- | --- | --- | --- | --- | --- | --- | --- | --- | --- |
| CC(=O)CCCCC[C@@H]1Cc2c(C)c(O)cc(O)c2C(=O)O1 | > 100 | > 100 | inactive | > 100 | > 100 | > 100 | > 100 | > 100 | > 100 | > 100 |  |  |  |  |  |  |  |
| Cc1c(O)cc(O)c2c1C[C@@H](CCCCCC(C)O)OC2=O (some centres not stated) | > 100 | > 100 |  | > 100 | > 100 | > 100 | > 100 | > 100 | > 100 | > 100 |  |  |  |  |  |  |  |
| C[C@@H]1[C@H](O)[C@@H](C)/C=C/C=C/C=C/C=C/C=C/C=C/C=C/[C@H](O[C@@H]2O[C@H](C)[C@@H](O)[C@H](N)[C@@H]2O)C[C@@H]2O[C@](O)(C[C@@H](O)C[C@@H](O)[C@H](O)CC[C@@H](O)C[C@@H](O)CC(=O)O[C@H]1C)C[C@H](O)[C@H]2C(=O)O [AMPHOTERICIN B] | 0.2 | 0.2 |  |  |  |  |  |  |  |  |  |  |  |  |  |  |  |
| Cc1c(O)cc(O)c2c1C[C@@H](CCCCCCC(=O)O)OC2=O | > 100 | > 100 |  | > 100 | > 100 | > 100 | > 100 | > 100 | > 100 | > 100 |  |  |  |  |  |  |  |
| CCCCCCC[C@@H]1Cc2c(C)c(O)c(C(=O)O)c(O)c2CO1 | 35 | > 100 | inactive |  |  |  |  |  |  |  |  |  |  |  |  |  |  |
| O=C(O)CCCCCC[C@@H]1Cc2cc(O)cc(O)c2C(=O)O1 | > 100 | > 100 |  | > 100 | > 100 | > 100 | > 100 | > 100 | > 100 | > 100 |  |  |  |  |  |  |  |
| CCCCCCC[C@@H]1Cc2c(C)c(O)cc(O)c2C(=O)O1 | 40 | > 100 | inactive |  |  |  |  |  |  |  |  |  |  |  |  |  |  |
| Cc1c(O)cc(O)c2c1C[C@@H](CCCCCCCO)OC2=O | > 100 | > 100 |  | > 100 | > 100 | > 100 | > 100 | > 100 | > 100 | > 100 |  |  |  |  |  |  |  |
| O=C1CC[C@H](O)c2cccc(O)c21 | 30 | 40 |  |  |  |  |  |  |  |  | inactive | inactive | inactive | inactive | inactive | inactive | inactive |
| CCCCCCC[C@@H]1Cc2c(C)c(O)cc(O)c2CO1 | > 100 | > 100 |  | > 100 | > 100 | > 100 | > 100 | > 100 | > 100 | > 100 |  |  |  |  |  |  |  |
